ChEMBL document CHEMBL1146021, “Calcium channel antagonists discovered by a multidisciplinary approach” (J Med Chem, 2006)
One block for each compound: values may come before it. The source made the active and inactive calls.

Legend:
[1] = species on record: Cavia porcellus; test: Negative chronotropic activity in guinea pig right atrium at 10 uM; format: functional, Cardiac atrium
Procedure, shortened: (§1)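 Spontaneously beating guinea-pig right atria in PSS, 35 °C, pH 7.4, 95% O2/5% CO2. Cumulative concentrations 0.01-100 μM in DMSO (≤0.3% in bath), each to steady state. Rate decrease taken as percent of control (pretreatment 170-195 beats/min), n = 6-8. EC30 by Probit analysis.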

[2] = species on record: Cavia porcellus; test: Vasorelaxant activity assessed as inhibition of calcium-induced contraction of potassium ion-depolarized guinea pig aortic strips at 100 uM; format: functional, Aorta; set-up: scale not given: the % may be the effect or the level left
Procedure, shortened: (§2)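 Helicoidal guinea-pig aortic strips in aerated PSS at 35 °C, contracted with 80 mM KCl (K+ substituted for Na+). At plateau (about 45 min), compounds added cumulatively at 0.1-500 μM in DMSO vehicle. Relaxation measured isometrically. IC50 by Probit analysis, n = 6-8.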

[3] = species on record: Cavia porcellus; test: Negative inotropic activity in guinea pig left atrium; format: functional; details: Cardiac atrium
Procedure, shortened: (§3)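 Guinea-pig left atria driven at 1 Hz (0.6-0.8 ms pulses, about 50% threshold voltage) in PSS, 35 °C, pH 7.4, 95% O2/5% CO2. Isometric tension recorded. Cumulative concentrations 0.01-100 μM in DMSO (≤0.3%), each to steady state. Percent decrease in developed tension, n = 4-6. EC50 by Probit analysis.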

[4] = species on record: Cavia porcellus; test: Negative inotropic activity in guinea pig left atrium at 500 uM; format: functional, Cardiac atrium
[5] = species on record: Cavia porcellus; test: Vasorelaxant activity assessed as inhibition of calcium-induced contraction of potassium ion-depolarized guinea pig aortic strips at 500 uM; format: functional, Aorta; set-up: scale not given: the % may be the effect or the level left; procedure, shortened: as §2
[6] = species on record: Cavia porcellus; test: Negative inotropic activity in guinea pig left atrium at 1 uM; format: functional, Cardiac atrium; procedure, shortened: as §3
[7] = species on record: Cavia porcellus; test: Vasorelaxant activity assessed as inhibition of calcium-induced contraction of potassium ion-depolarized guinea pig aortic strips; format: functional; details: Aorta; procedure, shortened: as §2
[8] = species on record: Cavia porcellus; test: Negative inotropic activity in guinea pig left atrium at 50 uM; format: functional, Cardiac atrium; procedure, shortened: as §3
[9] = species on record: Cavia porcellus; test: Negative chronotropic activity in guinea pig right atrium at 500 uM; format: functional, Cardiac atrium
[10] = species on record: Cavia porcellus; test: Negative inotropic activity in guinea pig left ventricular papillary muscle; format: functional; details: Muscle tissue
[11] = species on record: Cavia porcellus; test: Cardiac activity in guinea pig heart measured as decrease in heart rate at 1 uM by ECG relative to control; format: functional; set-up: scale not given: the % may be the effect or the level left
Procedure, shortened: (§4)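 Langendorff-perfused isolated hearts from female guinea-pigs (300-400 g). Compounds given cumulatively at 0.001-1 μM, each step held to steady state (about 30 min). Read-outs: surface ECG (PR interval, heart rate), intraventricular balloon +(dP/dt)max and coronary perfusion pressure. Results given as percent change from basal at 1 μM, mean ± SEM.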

[12] = species on record: Cavia porcellus; test: Cardiac activity in guinea pig heart measured as decrease in left ventricular pressure at 1 uM relative to control; format: functional; set-up: scale not given: the % may be the effect or the level left; procedure, shortened: as §4
[13] = species on record: Cavia porcellus; test: Antagonist activity against calcium channel assessed as inhibition of calcium-induced contraction of potassium ion-depolarized guinea pig ileum longitudinal smooth muscle; format: functional
Procedure, shortened: (§5)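 Guinea-pig ileum longitudinal smooth muscle segments (2 cm) held at 300-400 mg resting tension, 37 °C, in oxygenated (100% O2) Hepes-buffered PSS at pH 7.4. Isometric contraction recorded. Inhibition expressed as percentage of control. Probit log concentration–response analysis, n = 6-8.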

[14] = species on record: Cavia porcellus; test: Antagonist activity against calcium channel assessed as inhibition of carbachol-induced tonic contraction of guinea pig ileum longitudinal smooth muscle; format: functional
Procedure, shortened: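 Guinea-pig ileum longitudinal smooth muscle segments (2 cm), 300-400 mg resting tension, 37 °C, oxygenated Hepes-buffered PSS at pH 7.4, equilibrated 1 h. Two control carbachol curves run 30 min apart. Test agent (10 μM) added 30 min before the carbachol curve. Isometric inhibition expressed as percent of control.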

[15] = species on record: Cavia porcellus; test: Negative inotropic activity in guinea pig left ventricular papillary muscle at 1 uM; format: functional, Muscle tissue
[16] = target: T1, Voltage-dependent L-type calcium channel subunit alpha-1C (Rattus norvegicus, UniProt P22002); test: Inhibition of [3H]diltiazem binding to Sprague-Dawley rat cardiomyocytes at 100 uM relative to control; details: read-out: Activity
T1 sequence (P22002 whole entry, the tested form may be a part): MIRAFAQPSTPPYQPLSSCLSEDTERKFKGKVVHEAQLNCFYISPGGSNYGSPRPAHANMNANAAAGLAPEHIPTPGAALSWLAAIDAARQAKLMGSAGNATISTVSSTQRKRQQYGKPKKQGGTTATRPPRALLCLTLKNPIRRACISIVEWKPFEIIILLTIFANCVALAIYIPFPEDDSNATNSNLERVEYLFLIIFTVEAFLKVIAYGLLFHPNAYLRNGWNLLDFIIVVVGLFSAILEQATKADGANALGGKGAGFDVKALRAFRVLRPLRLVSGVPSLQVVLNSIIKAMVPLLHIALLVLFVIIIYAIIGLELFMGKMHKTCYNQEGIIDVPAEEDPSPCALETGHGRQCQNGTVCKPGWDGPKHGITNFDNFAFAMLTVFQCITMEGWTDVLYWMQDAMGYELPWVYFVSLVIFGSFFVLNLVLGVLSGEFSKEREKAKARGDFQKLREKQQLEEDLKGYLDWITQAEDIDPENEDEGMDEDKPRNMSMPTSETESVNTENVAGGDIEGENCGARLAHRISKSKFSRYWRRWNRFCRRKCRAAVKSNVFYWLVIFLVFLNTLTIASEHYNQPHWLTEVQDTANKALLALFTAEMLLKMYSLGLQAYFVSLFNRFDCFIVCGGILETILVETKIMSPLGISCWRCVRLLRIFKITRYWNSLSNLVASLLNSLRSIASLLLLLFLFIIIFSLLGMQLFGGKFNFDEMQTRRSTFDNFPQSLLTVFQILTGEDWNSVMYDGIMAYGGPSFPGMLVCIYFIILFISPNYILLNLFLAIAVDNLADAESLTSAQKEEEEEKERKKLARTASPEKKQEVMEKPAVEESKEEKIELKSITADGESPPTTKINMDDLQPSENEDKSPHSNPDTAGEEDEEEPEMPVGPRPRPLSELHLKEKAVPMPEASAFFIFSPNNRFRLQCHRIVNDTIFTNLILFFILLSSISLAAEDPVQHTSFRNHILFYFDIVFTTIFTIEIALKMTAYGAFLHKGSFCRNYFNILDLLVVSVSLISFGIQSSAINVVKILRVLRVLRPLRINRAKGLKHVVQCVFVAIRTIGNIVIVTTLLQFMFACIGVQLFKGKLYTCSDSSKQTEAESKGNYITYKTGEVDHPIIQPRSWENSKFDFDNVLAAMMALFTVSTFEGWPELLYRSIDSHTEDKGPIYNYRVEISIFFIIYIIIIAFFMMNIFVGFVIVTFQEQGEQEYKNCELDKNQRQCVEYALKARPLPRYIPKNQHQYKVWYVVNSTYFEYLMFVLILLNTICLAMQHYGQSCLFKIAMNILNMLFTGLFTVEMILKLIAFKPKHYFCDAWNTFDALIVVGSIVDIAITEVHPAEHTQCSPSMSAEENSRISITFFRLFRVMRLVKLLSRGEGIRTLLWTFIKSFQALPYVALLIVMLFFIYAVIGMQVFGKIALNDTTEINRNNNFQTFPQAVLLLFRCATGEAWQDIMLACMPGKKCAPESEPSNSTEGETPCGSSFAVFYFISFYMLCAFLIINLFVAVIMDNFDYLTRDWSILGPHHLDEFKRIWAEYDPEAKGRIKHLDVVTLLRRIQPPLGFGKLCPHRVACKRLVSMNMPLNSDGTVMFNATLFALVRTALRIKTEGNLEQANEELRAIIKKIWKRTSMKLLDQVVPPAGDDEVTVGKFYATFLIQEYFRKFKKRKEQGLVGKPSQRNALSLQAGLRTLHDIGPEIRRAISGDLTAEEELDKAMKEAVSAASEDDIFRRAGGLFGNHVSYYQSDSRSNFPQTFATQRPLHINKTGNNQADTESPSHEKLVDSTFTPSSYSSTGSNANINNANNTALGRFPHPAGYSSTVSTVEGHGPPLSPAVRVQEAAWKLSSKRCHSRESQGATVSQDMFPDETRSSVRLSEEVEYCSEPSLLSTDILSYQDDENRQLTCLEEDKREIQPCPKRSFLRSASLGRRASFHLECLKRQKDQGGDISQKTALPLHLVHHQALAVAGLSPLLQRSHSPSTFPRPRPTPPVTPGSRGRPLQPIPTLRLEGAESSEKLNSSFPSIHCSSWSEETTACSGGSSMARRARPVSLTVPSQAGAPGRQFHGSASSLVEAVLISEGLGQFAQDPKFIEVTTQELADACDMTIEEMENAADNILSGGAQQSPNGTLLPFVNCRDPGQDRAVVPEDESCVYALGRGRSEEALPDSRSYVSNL
Procedure, shortened: (§6)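 Cardiomyocytes from male Sprague-Dawley rats, isolated by Langendorff perfusion and stored frozen (200 μg per tube). Incubated with 5 nM [3H]diltiazem and test ligand (0.1 nM-100 μM) in 50 mM Tris pH 7.4, 25 °C, 90 min. Bound ligand separated by filtration. Nonspecific binding with 100 μM diltiazem. Triplicates. pIC50 from sigmoidal fit; Ki by Cheng-Prusoff.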

[17] = species on record: Cavia porcellus; test: Cardiac activity in guinea pig heart measured as prolongation of atrioventricular conduction time at 1 uM relative to control; format: functional; procedure, shortened: as §4
[18] = species on record: Cavia porcellus; test: Antagonist activity against calcium channel assessed as inhibition of calcium-induced contraction of potassium ion-depolarized guinea pig ileum longitudinal smooth muscle at 100 uM; format: functional; set-up: scale not given: the % may be the effect or the level left; procedure, shortened: as §5
[19] = species on record: Cavia porcellus; test: Vasorelaxant activity assessed as inhibition of calcium-induced contraction of potassium ion-depolarized guinea pig aortic strips at 50 uM; format: functional, Aorta; set-up: scale not given: the % may be the effect or the level left; procedure, shortened: as §2
[20] = species on record: Cavia porcellus; test: Cardiac activity in guinea pig heart measured as decrease in coronary perfusion pressure at 1 uM relative to control; format: functional; procedure, shortened: as §4
[21] = species on record: Cavia porcellus; test: Negative inotropic activity in guinea pig left atrium at 10 uM; format: functional, Cardiac atrium; procedure, shortened: as §3
[22] = species on record: Cavia porcellus; test: Negative inotropic activity in guinea pig left ventricular papillary muscle at 10 uM; format: functional, Muscle tissue
[23] = species on record: Cavia porcellus; test: Negative chronotropic activity in guinea pig right atrium at 5 uM; format: functional, Cardiac atrium; procedure, shortened: as §1
[24] = species on record: Cavia porcellus; test: Negative chronotropic activity in guinea pig right atrium; format: functional; details: Cardiac atrium; procedure, shortened: as §1
[25] = species on record: Cavia porcellus; test: Antagonist activity against calcium channel assessed as inhibition of calcium-induced contraction of potassium ion-depolarized guinea pig ileum longitudinal smooth muscle at 1 uM; format: functional; set-up: scale not given: the % may be the effect or the level left; procedure, shortened: as §5
[26] = species on record: Cavia porcellus; test: Negative chronotropic activity in guinea pig right atrium at 50 uM; format: functional, Cardiac atrium; procedure, shortened: as §1
[27] = species on record: Cavia porcellus; test: Antagonist activity against calcium channel assessed as inhibition of calcium-induced contraction of potassium ion-depolarized guinea pig ileum longitudinal smooth muscle at 10 uM; format: functional; set-up: scale not given: the % may be the effect or the level left; procedure, shortened: as §5
[28] = species on record: Cavia porcellus; test: Negative inotropic activity in guinea pig left atrium at 5 uM; format: functional, Cardiac atrium; procedure, shortened: as §3
[29] = species on record: Cavia porcellus; test: Cardiac activity in guinea pig heart measured as increase in coronary perfusion pressure at 1 uM relative to control; format: functional; procedure, shortened: as §4
[30] = target: T1, Voltage-dependent L-type calcium channel subunit alpha-1C; test: Inhibition of [3H]diltiazem binding to Sprague-Dawley rat cardiomyocytes at 10 nM relative to control; details: read-out: Activity; procedure, shortened: as §6
[31] = species on record: Cavia porcellus; test: Negative inotropic activity in guinea pig left atrium at 100 uM; format: functional, Cardiac atrium; details: in the assay text read “50 uM” for “100 uM”; procedure, shortened: as §3
[32] = species on record: Cavia porcellus; test: Negative chronotropic activity in guinea pig right atrium at 100 uM; format: functional, Cardiac atrium; details: in the assay text read “50 uM” for “100 uM”; procedure, shortened: as §1

EC50 [3]: 1000 nM
Structure (SMILES): COC(=O)[C@H]1SCCN1S(=O)(=O)c1ccc(Cl)cc1
Activity [1]: 2% | Activity [2]: 29% | Activity [4]: 92%

EC50 [3]: 310 nM | IC50 [7]: 17700 nM
Structure (SMILES): C=CCN(c1ccccc1)S(=O)(=O)c1ccc(Cl)cc1
Activity [1]: 5% | Activity [5]: 54% | Activity [6]: 73%

EC50 [3]: 7510 nM
Structure (SMILES): C[C@H]1CC(=O)[C@](C)(CC(=O)c2ccc(Cl)cc2)C(=O)C1
Activity [1]: 2% | Activity [2]: 16% | Activity [8]: 78%

EC50 [3]: 2550 nM
Structure (SMILES): O=S(=O)(c1ccc(Cl)cc1)N(Cc1ccsc1)S(=O)(=O)c1ccc(Cl)cc1
Activity [2]: 9% | Activity [4]: 71% | Activity [9]: 7%

EC50 [10]: 36 nM | EC50 [13]: 6650 nM | IC50 [14]: 33700 nM | inhibition at 100 µM [16]: 59.6% | EC50 [3]: 920 nM
Structure (SMILES): COC(=O)c1c(-c2c(Cl)cccc2Cl)noc1C
Activity [1]: 13% | Activity [11]: 4% | Activity [12]: 31% | Activity [15]: 87% | Activity [17]: 14% | Activity [8]: 84% | Activity [18]: 99% | Activity [19]: 30% | Activity [20]: inactive

EC50 [3]: 70 nM
Structure (SMILES): CCO[C@]1(c2ccc(Br)cc2)SC=C(C)n2c1noc2=O
Activity [1]: 16% | Activity [2]: 11% | Activity [6]: 58%

EC50 [10]: 1610 nM | EC50 [13]: 110 nM | IC50 [14]: 480 nM
Structure (SMILES): COc1ccc([C@@H]2Sc3ccccc3N(CCN(C)C)C(=O)[C@@H]2OC(C)=O)cc1 [DILTIAZEM]
Activity [11]: 25% | Activity [12]: 59% | Activity [17]: 34% | Activity [2]: 88% | Activity [21]: 78% | Activity [22]: 82% | Activity [20]: 51% | Activity [23]: 94% | EC30 [24]: 70 nM | Activity [25]: 98%

EC50 [3]: 910 nM
Structure (SMILES): O=C(O)[C@@H]1CCCN1S(=O)(=O)c1ccccc1
Activity [8]: 66% | Activity [19]: 3% | Activity [23]: 22%

EC50 [3]: 360 nM
Structure (SMILES): O=S(=O)(c1ccc(Br)cc1)N1CCCCCC1
Activity [2]: 33% | Activity [8]: 91% | Activity [26]: 4%

EC50 [10]: 1380 nM | EC50 [13]: 1180 nM | IC50 [14]: 8210 nM | EC50 [3]: 310 nM | IC50 [7]: 5620 nM | inhibition at 0.01 µM [30]: -24.8%
Structure (SMILES): O=S(=O)(c1ccc(Cl)cc1)N1CCC[C@@H]1c1cccs1
Activity [1]: 4% | Activity [11]: inactive | Activity [12]: 6% | Activity [17]: 20% | Activity [2]: 74% | Activity [27]: 90% | Activity [22]: 93% | Activity [28]: 84% | Activity [29]: 17%

EC50 [3]: 6130 nM
Structure (SMILES): CC(C)(C)N(OC(=O)c1ccccc1)C(=O)C(F)(F)F
Activity [31]: 52% | Activity [32]: 7% | Activity [2]: 10%
